Scp1 inh = inhibitors of human Scp-1 phosphatase; AID 493091; Q9GZU7; Recombinant Scp1, phosphopeptide, malachite green phosphate absorbance; actives 0.88% (n = 340,000); inhibition, % at 20 µM;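 active = inhibition above about 50% at 20 µM, limit read from the data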
Target sequence (Q9GZU7 76-261 limits assumed): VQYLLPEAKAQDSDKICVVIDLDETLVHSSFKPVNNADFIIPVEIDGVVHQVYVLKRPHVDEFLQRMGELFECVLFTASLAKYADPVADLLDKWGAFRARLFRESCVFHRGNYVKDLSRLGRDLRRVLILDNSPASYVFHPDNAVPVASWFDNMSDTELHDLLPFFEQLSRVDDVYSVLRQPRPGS
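Material: truncated SCP-1 phosphatase (76-261aa) / Buffer or medium: 50 mM Tris acetate pH 5.5, 0.005% Tween-20, 10 mM MgCl2 / Compound dosing: one concentration, 20 µM, with 1.0% DMSO / Incubation: 45 min room-temperature reaction, 5 min colour, 30 min stabiliser / Detection: colorimetric free-phosphate detection, absorbance 630 nm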
LMPTP block = LMPTP (human) inhibition; recombinant LMPTP-A, OMFP fluorogenic substrate, fluorescence intensity; AID 651560; P24666; actives 0.22% (n = 360,000); inhibition, % at 20 µM;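 active = compounds that cut the enzyme signal by at least half of the control window in the single-dose screen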
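material = LMPTP-A | quantity = 0.625 nM enzyme | reagent = OMFP substrate, 400 µM final | buffer or medium = Bis-Tris pH 6.0, DTT, detergent | detection = endpoint fluorescence intensity from OMFP dephosphorylation | dosing = single 20 µM dose | read-out basis = % inhibition relative to no-enzyme and uninhibited control wells | control set = no-enzyme and uninhibited controls | timing = 50 min at room temperature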
STEP block = inhibitors of human striatal-enriched phosphatase STEP; recombinant STEP, OMFP fluorogenic substrate, fluorescence; inhibition, % at 20 µM; actives 0.25% (n = 360,000); AID 588621;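 active = inhibition at 20 µM, scaled per plate between control wells, above about 37%, limit read from the data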
Target sequence (P54829 whole entry, looked up): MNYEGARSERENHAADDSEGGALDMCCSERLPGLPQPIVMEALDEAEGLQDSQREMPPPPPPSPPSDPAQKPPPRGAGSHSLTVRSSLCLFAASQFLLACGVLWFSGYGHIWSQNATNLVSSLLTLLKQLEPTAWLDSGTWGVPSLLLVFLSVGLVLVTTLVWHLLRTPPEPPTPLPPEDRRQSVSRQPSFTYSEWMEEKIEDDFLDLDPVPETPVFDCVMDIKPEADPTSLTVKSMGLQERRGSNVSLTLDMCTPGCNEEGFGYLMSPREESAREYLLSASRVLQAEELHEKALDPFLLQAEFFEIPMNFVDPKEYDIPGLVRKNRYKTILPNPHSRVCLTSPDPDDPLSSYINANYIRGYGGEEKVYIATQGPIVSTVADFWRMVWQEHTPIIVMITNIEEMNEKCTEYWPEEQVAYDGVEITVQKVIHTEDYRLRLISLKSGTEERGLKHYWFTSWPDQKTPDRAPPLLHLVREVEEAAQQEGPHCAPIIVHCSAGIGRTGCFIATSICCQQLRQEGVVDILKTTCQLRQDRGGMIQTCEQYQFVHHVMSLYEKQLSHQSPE
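System: STEP (striatal-enriched tyrosine phosphatase) enzyme, cell-free; medium: Bis-Tris pH 6.0 buffer with DTT, detergent; dosing: 20 µM, 1% DMSO; times: reaction 20 min, ambient temperature; detection: fluorescence, 480/540 nm; read-out basis: normalized % inhibition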
rCAG binder-1 = molecules binding r(CAG) RNA repeats; actives 1.3% (n = 370,000); inhibition, % at 3 µM; r(CAG) RNA repeat, TO-PRO-1 dye displacement fluorescence; AID 651821;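 active = inhibition above the plate cutoff, the mean of all test compounds on that plate plus 3 SD, cut at about 35% in these data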;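 also: higher means more dye released from RNA so lower well fluorescence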
NadD block = NadD (S. aureus) enzyme inhibition; purified NadD enzyme, colorimetric absorbance read-out; inhibition, % at 20 µM; actives 0.78% (n = 360,000); AID 602399; in the data active = inhibition above about 26%
rCAG bind conf = r(CAG) RNA repeat binding, confirmation; TO-PRO-1 dye displacement fluorescence; inhibition, % at 3 µM; actives 70% (n = 4,300); shares compounds with rCAG binder-1;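 active = inhibition above a per-plate cutoff, the mean inhibition of sample wells plus 3 SD, cut at about 35% in these data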;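 also: loss of TO-PRO-1 fluorescence as compound displaces dye from 1x1 AA loop RNA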
dCAG dye counter = counter-screen for rCAG RNA binders: DNA CAG dye complex inhibitors; shares compounds with rCAG binder-1; d(CAG) DNA oligo TO-PRO-1 dye displacement, fluorescence; inhibition, % at 3 µM; actives 94% (n = 4,300); AID 652068;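 active = inhibition above its plate's cutoff, the mean test-well inhibition plus 3 SD, cut at about 4.8% in these data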;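 also: hits displace the dye from DNA and so lower well fluorescence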
DNA CAG DR = disrupts DNA CAG TO-PRO-1 complex in dose response | shares compounds with rCAG binder-1 | DNA CAG/GTC duplex TO-PRO-1 dye displacement fluorescence | IC50, µM | actives 20% (n = 250) | AID 686960; in the data active = IC50 below about 10 µM
dCAG DNA bind = DNA CAG dye complex inhibition, late stage dose response | d(CAG) DNA duplex TO-PRO-1 dye displacement, fluorescence | shares compounds with rCAG binder-1 | actives 80% (n = 30) | IC50, µM
rCAG binder-2 = r(CAG) repeat RNA binding, TO-PRO-1 displacement. IC50, µM. r(CAG) RNA TO-PRO-1 dye displacement, fluorescence. AID 720651. actives 100% (n = 30). shares compounds with rCAG binder-1
Hits are given with their value; . = inactive; / = not tested or not shown. Only some compounds are listed: those with a hit (about 2.6% of all), similar ones and a draw of the others. Unless noted, no rule for the calls is given here.

SMILES | Scp1 inh | LMPTP block | STEP block | rCAG binder-1 | NadD block | rCAG bind conf | dCAG dye counter | others
COc1cc(/C=C/C(=O)O)cc(S(=O)(=O)Nc2ccc3nc(SC)sc3c2)c1OC | . | . | . | 50.0 | . | . | 9.6
COC(=O)[C@]12C[C@H](CC(=O)N3CCC(c4ccccc4)CC3)C(=O)N(Cc3cccc4ccccc34)C1=C[C@H](C1CCCC1)O[C@@H]2C | / | / | / | . | / | / | /
O=C(O)c1cc(Cl)c(Cl)cc1C(=O)N(Cc1ccccc1)Cc1ccccc1 | . | . | . | 37.4 | . | 45.0 | 11.5
CC(C)(c1ccccc1)c1ccc(OCc2ccc(C(=O)O)o2)cc1 | . | . | . | 38.6 | . | . | .
O=C(Nc1cccc(Cl)c1)Nc1nnc(-c2ccncc2)s1 | . | . | . | 66 | . | 45 | 22
COC(=O)CSc1nc(SCc2ccc(C)cc2)nc2c1CCCC2 | . | . | . | . | . | / | /
CNc1ccccc1C(=O)OC(C)C(=O)Nc1ccc(S(=O)(=O)N2CCCC2)cc1 (centres undefined) | . | . | . | . | . | / | /
O=C(CCc1ccccc1)N[C@H]1[C@H](OC(=O)c2ccc3ccccc3n2)CCC[C@@]12C(=O)N(Cc1ccccc1)c1ccccc12 | / | / | / | . | / | / | /
COc1cccc(/C=C2\Oc3cc(OCC(=O)N4CCC[C@H]4C(=O)O)ccc3C2=O)c1 | . | . | . | 37.4 | . | 43.6 | 12.8
CCOc1cccc(NC(=O)CSc2sc3c(O)cc(=O)[nH]c3c2C#N)c1 | . | . | . | 39 | . | . | 9.4
COCCNC(=S)Nc1ccc(N2CCOCC2)c(S(=O)(=O)Nc2ccc(Cl)cc2)c1 | / | . | . | . | . | / | /
COc1ccc(CNS(=O)(=O)/C=C/c2cc(C)ccc2CNC(=O)OC(C)(C)C)cc1 | / | / | / | . | / | / | /
O=C1C2Sc3[nH]c(=O)sc3C(c3ccccc3)C2C(=O)N1c1ccc(Cl)cc1 (centres undefined) | . | . | . | 36 | . | . | 8.7
O=C(NNC(=S)Nc1ccc(Cl)c(Cl)c1)c1cccc([N+](=O)[O-])c1 | . | . | . | 79 | . | 79 | 33
O=C(N/N=C/c1ccc(O)c(O)c1O)/C(=C/c1ccc([N+](=O)[O-])cc1)NC(=O)c1ccccc1 | . | . | . | 66 | 44 | 66 | 32
COc1ccc(OC)c(S(=O)(=O)N2CCCC(C(=O)N3CCN(Cc4ccccc4)CC3)C2)c1 (centres undefined) | / | / | / | . | / | / | /
CCOC(=O)Cc1cc(=O)n(-c2nc3ccccc3s2)[nH]1 | . | . | . | 73.5 | . | . | 12.2
CCOC(=O)c1ccc(NC(=O)c2cc(S(=O)(=O)N3CCOCC3)cn2C)cc1 | . | . | . | . | . | / | /
N#Cc1c(SCC(=O)Nc2ccccc2C(F)(F)F)sc2c(O)cc(=O)[nH]c12 | . | . | . | 50 | . | . | 6.3
CC[n+]1c(C)n(C)c2cc(S(=O)(=O)N(C)C)ccc21 | . | . | . | . | . | / | /
COC(=O)[C@]12C[C@H](CC(=O)NCCC(C)C)C(=O)N(Cc3ccco3)C1=C[C@H](C(C)(C)C)O[C@@H]2C | / | / | / | . | / | / | /
CC(C)Sc1nsc2nc(=O)c(/C=C3\C=Nc4ccccc43)c(N)n12 | . | . | . | 44 | . | 79 | 44
Cc1cccc(NC(=O)CSc2nc3nc4c(cc3c(=O)n2-c2ccccc2)CCCC4)c1 | . | . | . | . | . | / | /
C=CCN1C(=O)[C@@H](CC(=O)N2CCCC2)[C@]2(C(=O)OC)CCCCC=C12 | / | / | / | . | / | / | /
O=C(OC12CCCN(C1)/C(=C/c1ccccc1)C2)C1CCCCC1 (centres undefined) | / | / | / | . | / | / | /
SMILES | Scp1 inh | LMPTP block | STEP block | rCAG binder-1 | NadD block | rCAG bind conf | dCAG dye counter | others
N#Cc1ccc(C2=NC(C(F)(F)F)(C(F)(F)F)c3c(n(Cc4ccco4)c(=O)[nH]c3=O)N2)cc1 | . | . | . | 35.9 | . | 36.9 | 7.1 | DNA CAG DR=.;dCAG DNA bind=.;rCAG binder-2=3.61
CC(C)C[C@H](NC(=O)c1[nH]cnc1C(=O)Nc1ccc(CNC(=O)OC(C)(C)C)cc1)C(=O)OC(C)(C)C | . | . | . | . | . | / | /
O=C(COC(=O)c1cc(=O)[nH]c2ccccc12)NC1CCCCCCC1 | . | . | . | . | . | / | /
N#CC1=C(S)N(c2ccccc2)C(c2ccc(-c3ccccc3Cl)o2)NC1=O (centres undefined) | . | . | . | 51.8 | . | 76.4 | 40.1
N#CCCCc1cn(-c2ccc(-c3noc4c3C(=O)N(CC(=O)N3CCOCC3)CC4)cc2)nn1 | / | / | / | . | / | / | /
COc1ccc(NC(=O)N(C)[C@H]2C[C@H]3c4[nH]c5c(-c6cccc(C)c6)cccc5c4CCN3C(=O)[C@H]2[C@H](C)O)cc1 | / | / | / | . | / | / | /
N#CCSc1nnc(COc2cccc3ccccc23)n1-c1cccc(Cl)c1 | . | . | . | . | . | / | /
COc1ccc(S(=O)(=O)CC(=O)c2cc3cc(Br)ccc3oc2=O)cc1 | . | . | . | 50.9 | . | 48.2 | 23.1
O=C(CCN1C(=O)S/C(=C\c2ccc(F)cc2)C1=O)Nc1ccc(O)cc1C(=O)O | . | . | . | 49 | . | . | 6.8
Cc1c(CC(=O)O)c(=O)oc2cc(OCc3ccc(Cl)cc3)ccc12 | . | . | . | 38.1 | . | . | 6.9
Cc1c(CCC(=O)N2CCC[C@H]2C(=O)O)c(=O)oc2c(C)c3oc4c(c3cc12)CCCC4 | . | . | . | 37.6 | . | 58.1 | 18.6 | DNA CAG DR=.
COCCCN1C(=O)[C@H](CC(=O)N2CCOCC2)[C@]2(C(=O)OC)CCCCC=C12 | / | / | / | . | / | / | /
CCOC(=O)N(C)[C@H]1C[C@H]2c3[nH]c4cccc(-c5cccc(F)c5)c4c3CCN2C(=O)[C@H]1[C@H](C)O | / | / | / | . | / | / | /
CC(=O)C1=C(O)C(=O)N(c2cc(C(C)(C)C)on2)C1c1ccc(Br)cc1 (centres undefined) | . | . | . | 47 | . | 46 | 13 | DNA CAG DR=.
COC(=O)c1c(NS(=O)(=O)c2ccc3ccccc3c2)sc2c1CCCC2 | . | . | . | 44 | . | 70 | 32 | DNA CAG DR=.;dCAG DNA bind=2.9;rCAG binder-2=1
O=C(O)CSc1nnc(COc2cccc3ccccc23)n1Cc1ccccc1 | . | . | . | 38.5 | . | 42.6 | 10.6
Cc1c(Cl)cccc1NC(=O)CSc1sc2c(O)cc(=O)[nH]c2c1C#N | . | . | . | 39 | . | . | 5.8
COc1ccccc1/C=C/C1=NC(=C\C=C/c2ccccc2)/C(=O)O1 | . | . | . | 46.0 | . | . | 13.9
CC1CCC2(CC1)CCN(CCCOC(=O)Nc1ccc3c(c1)OCO3)C2=O (centres undefined) | / | / | / | . | / | / | /

Source: PubChem BioAssay
